# Results collected from several papers.
# Protocols differ between the studies behind these lines.
# TYK2: Non-receptor tyrosine-protein kinase TYK2 (TYK2, Homo sapiens, UniProt P29597)
# TYK2 JH2: Non-receptor tyrosine-protein kinase TYK2, JH2 (TYK2, Homo sapiens, UniProt P29597)
# TYK2 JH1: Non-receptor tyrosine-protein kinase TYK2, JH1 (TYK2, Homo sapiens, UniProt P29597)
Compound,target,assay,setting,quantity,value
Cc1ccc(C(=O)NCc2ccsc2)cc1C#Cc1cn(C(C)C)c2ncnc(N)c12,TYK2,"enzyme activity, inhibitor",1 µM,activity vs control,49%
N#CCCc1ccc2c(c1)-c1[nH]c3ccc([N+](=O)[O-])cc3c1CC(=O)N2,TYK2,cell-free assay,0.5 µM,remaining signal,48.1%
Cn1nc(C(=O)NCc2ccc(C(=O)O)cc2)cc1-c1ccc2[nH]ccc2c1,TYK2 JH2,"cell-free assay, competition with immobilised ligand",0.1 µM,remaining binding,94%
CC/C(=N\NC(=O)NCc1cccc(O)c1)c1ccc(O)c(C)c1O,TYK2,"enzyme activity, inhibitor",0.1 µM,inhibition,7.2%
CN(c1nccc(-c2cnn3ncccc23)n1)C1CC1,TYK2,binding,1 µM,remaining binding,100%
CN(C)C(=O)Cn1cc(-c2nc(C3(c4ccc(-c5cnc(N)nc5)cc4)CC3)no2)cn1,TYK2 JH2,"cell-free assay, competition with immobilised ligand",1 µM,remaining binding,90%
CCN(CC)CCNC(=O)c1c(C)[nH]c(/C=C2\C(=O)Nc3ccc(F)cc32)c1C,TYK2,cell-free assay,0.5 µM,remaining signal,52.6%
O=C(Nc1cnn(-c2csc(C(=O)NC3COC3)c2)c1)Nc1ccccc1Cl,TYK2,"enzyme activity, inhibitor",5 µM,remaining activity,95.9%
Cc1ccc(NC(=O)c2ccc(C)c(C(F)(F)F)c2)cc1C#Cc1nn(C2CCC(O)CC2)c2ncnc(N)c12 (stereo not shown),TYK2,cell-free assay,10 µM,remaining signal,36%
O=c1nc(-c2ccccn2)sc2ccccc12,TYK2 JH2,"binding, competition with immobilised ligand",1 µM,remaining binding,98%
CNC(=O)c1cc(Oc2ccc(NC(=O)Nc3ccc(Cl)c(C(F)(F)F)c3)cc2)ccn1,TYK2,cell-free assay,0.5 µM,remaining signal,98.9%
CN1CC(Oc2cnc(C#N)cc2-c2ccn3nc(NC(=O)C4CC4)cc3c2)C1,TYK2,"enzyme activity, inhibitor",1 µM,inhibition,-10%
N[C@H]1CCN(c2nccc(-c3cnn4ncccc34)n2)C1,TYK2 JH1,cell-free assay,1 µM,remaining signal,76%
CCCS(=O)(=O)Nc1ccc(F)c(C(=O)c2c[nH]c3ncc(-c4ccc(Cl)cc4)cc23)c1F,TYK2,"enzyme activity, inhibitor",1 µM,inhibition,< 10%
c1ccc(N2CCN(Cc3nc4ccccc4[nH]3)CC2)nc1,TYK2 JH2,"binding, competition with immobilised ligand",1 µM,remaining binding,100%
C[C@H]1CCN(c2nccc(-c3cnn4ncccc34)n2)C1,TYK2 JH1,cell-free assay,1 µM,remaining signal,63%
CC(C)(C)c1nc(-c2cccc(NS(=O)(=O)c3c(F)cccc3F)c2F)c(-c2ccnc(N)n2)s1,TYK2,"enzyme activity, inhibitor, radiometric",1 µM,remaining activity,96%
CCOC(=O)c1cc2cc(-c3cc(C(=O)NCc4ccc(C(=O)O)cc4)nn3C)ccc2[nH]1,TYK2 JH1,"cell-free assay, competition with immobilised ligand",0.1 µM,remaining binding,90%
CN(C)c1nccc(-c2cnc3ncccn23)n1,TYK2 JH1,"cell-free assay, competition with immobilised ligand",1 µM,remaining binding,83%
